In ChEMBL document CHEMBL1144257, “5-Chloroindoloyl glycine amide inhibitors of glycogen phosphorylase: synthesis, in vitro, in vivo, and X-ray crystallographic characterization” (Bioorg Med Chem Lett, 2005) one finds IC50, minimal effective dose and Activity data, which are given here for 22 compounds.

pIC50: −log10 of the molar value.

Assay [1] deals with T1, Glycogen phosphorylase, liver form (Homo sapiens, UniProt P06737).
T1 sequence (P06737 whole entry): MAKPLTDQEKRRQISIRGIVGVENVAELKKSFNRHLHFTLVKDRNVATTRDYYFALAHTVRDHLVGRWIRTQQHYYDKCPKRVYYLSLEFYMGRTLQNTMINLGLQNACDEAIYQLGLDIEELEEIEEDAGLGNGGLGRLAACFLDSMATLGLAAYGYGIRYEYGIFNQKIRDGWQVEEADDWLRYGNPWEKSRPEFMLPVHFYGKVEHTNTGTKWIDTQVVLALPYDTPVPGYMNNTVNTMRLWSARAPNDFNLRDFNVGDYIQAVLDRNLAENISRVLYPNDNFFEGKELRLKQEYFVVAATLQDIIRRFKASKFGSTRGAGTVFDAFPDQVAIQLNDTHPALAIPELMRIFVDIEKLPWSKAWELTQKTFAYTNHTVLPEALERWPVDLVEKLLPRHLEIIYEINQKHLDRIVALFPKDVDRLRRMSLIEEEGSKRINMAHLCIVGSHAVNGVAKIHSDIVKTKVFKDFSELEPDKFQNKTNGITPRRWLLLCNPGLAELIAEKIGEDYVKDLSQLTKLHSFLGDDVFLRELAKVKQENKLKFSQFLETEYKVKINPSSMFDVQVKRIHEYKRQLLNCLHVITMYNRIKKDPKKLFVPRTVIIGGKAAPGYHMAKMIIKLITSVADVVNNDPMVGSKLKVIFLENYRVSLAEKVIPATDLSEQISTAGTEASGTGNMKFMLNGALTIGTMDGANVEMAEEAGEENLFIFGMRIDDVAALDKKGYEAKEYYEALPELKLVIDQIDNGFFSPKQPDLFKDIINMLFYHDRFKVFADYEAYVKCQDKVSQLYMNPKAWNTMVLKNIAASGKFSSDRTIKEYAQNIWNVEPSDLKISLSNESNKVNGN
The experiment in a line: (§1) Inhibitory concentration against glycogen phosphorylase.

Assay [2] relates to Mus musculus. The assay is described as follows: In-vivo minimum effective dose (MED) for reduction of plasma glucose in mouse after 3 hours. The assay is classed as functional. As to conditions: read-out: MED. In short, it runs like this:
(§2)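 Fed diabetic ob/ob mice, oral dosing in neat PEG400, starting at […] and then at successively lower doses. Plasma glucose measured 3h post-dose. Lowering is expressed as percent decrease versus vehicle-treated controls within the same experiment, with significance by unpaired t-test on group mean glucose. MED is the lowest dose giving reduction.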

Another assay concerns SK-HEP1. The experiment in a line: Inhibitory concentration against human SK-Hep-1 cells (hepatoma cell line). The assay is classed as functional, cell-based. In short, it runs like this: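 SK-HEP-1 cells carrying pre-labeled ¹⁴C-glycogen, with phosphorylase activated by forskolin. Glycogenolysis is the ¹⁴C-glycogen (dpm) difference between basal and forskolin-treated cells. Inhibition is expressed as percent of forskolin-induced glycogenolysis in DMSO controls. IC50 from a 6-point curve (0.1–30μM), triplicate points, mean of ≥2 independent experiments where repeated.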

Assay [3] is filed under the species Mus musculus. The assay is described as follows: Percentage of glucose lowering after 3h at minimum effective dose in mouse. The assay is classed as functional. The procedure, abridged:
as §2

Assay [4] deals with T1, Glycogen phosphorylase, liver form. Described as §1. The procedure, abridged: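 Recombinant human liver GPa (50ng), run in the glycogen-synthesis direction at 22°C. Compounds added in 14% DMSO before enzyme. Released phosphate read at 620nm with malachite green/molybdate in HCl after 20min. IC50 from triplicate dose-response curves, mean of ≥3 determinations (≥2 if >500 nM).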
This is another data set of the same source.

For orientation: pIC50 means the negative decadic logarithm of the IC50, by convention in mol/L. Low readings indicate a large IC50, high ones a small IC50. Regarding `COCCN(C(=O)CNC(=O)c1cc2cc(Cl)ccc2[nH]1)C1CCCC1`, the pIC50 was 6.70 in assay [1] and 5.82 in the assay with SK-HEP1. Moreover, the minimal effective dose in the assay with Mus musculus [2] is more than 10 mg/kg.
The like results for `CCCN(CCO)C(=O)CNC(=O)c1cc2cc(Cl)ccc2[nH]1` were, in that order, 6.82, 6.31 and more than 25 mg/kg.
With `O=C(NCC(=O)N(CCOCCO)C1CCCC1)c1cc2cc(Cl)ccc2[nH]1`, the pIC50 in assay [1] was 6.64; in the assay on SK-HEP1, 5.42. Moreover, the minimal effective dose in the assay with Mus musculus [2] is more than 10 mg/kg.
Take `O=C(NCC(=O)N(CC(O)CO)C1CCCC1)c1cc2cc(Cl)ccc2[nH]1` (stereo not given): the negative logarithm of the IC50 (pIC50) in assay [1] is 7.27; with SK-HEP1, 5.89. The minimal effective dose in the assay with Mus musculus [2] was found to be 10 mg/kg.
Consider `O=C(NCC(=O)N(CCO)C1CCOCC1)c1cc2cc(Cl)ccc2[nH]1`, for which the pIC50 in assay [1] was 6.60; with SK-HEP1, 5.85. Further, the minimal effective dose in the assay with Mus musculus [2] came to 5 mg/kg. The compound further registered an Activity in the assay filed under Mus musculus [3] of 27%.
As to `O=C(NCC(=O)N(CCO)C1CCCC1)c1cc2cc(Cl)ccc2[nH]1`, the pIC50 in assay [1] is 7.24; with SK-HEP1 it was 6.85. Moreover, the minimal effective dose in the assay with Mus musculus [2] was determined as 5 mg/kg. In the assay listed under Mus musculus [3], this compound came in with an Activity of 25%.
Take `O=C(NCC(=O)N(CCCO)C1CCCC1)c1cc2cc(Cl)ccc2[nH]1`: the pIC50 was 7.38 in assay [1] and 6.12 in the assay with SK-HEP1. Moreover, the minimal effective dose in the assay with Mus musculus [2] is more than 10 mg/kg.
Regarding `O=C(NCC(=O)N(CCO)C1CCC1)c1cc2cc(Cl)ccc2[nH]1`, the negative logarithm of the IC50 (pIC50) in assay [1] is 6.89; in the assay with SK-HEP1, 5.70. For the same compound, in the assay with Mus musculus [2], the minimal effective dose stood at 25 mg/kg. In the assay filed under Mus musculus [3], the Activity was 30%.
Consider `CC(O)(CO)CN(C(=O)CNC(=O)c1cc2cc(Cl)ccc2[nH]1)C1CCCC1` (stereo not given), for which the pIC50 in assay [1] is 7.08; in the assay on SK-HEP1, 5.62. In addition, in the assay with Mus musculus [2], the minimal effective dose is more than 10 mg/kg.
On to `O=C(NCC(=O)N(CCO)c1ccccc1)c1cc2cc(Cl)ccc2[nH]1`, for which the negative logarithm of the IC50 (pIC50) in assay [1] is 6.92; in the assay on SK-HEP1, 6.57. Moreover, the minimal effective dose in the assay with Mus musculus [2] was more than 10 mg/kg.
The like results for `O=C(NCC(=O)N(CCO)CC1CC1)c1cc2cc(Cl)ccc2[nH]1` were, in that order, 6.80, 5.82 and more than 10 mg/kg.
Take `CN(C)C(=O)[C@H](O)[C@H](Cc1ccccc1)NC(=O)c1cc2cc(Cl)ccc2[nH]1`: the minimal effective dose in the assay with Mus musculus [2] was determined as 25 mg/kg. The pIC50 in the assay on SK-HEP1 was 5.82. The compound further yielded an Activity in the assay filed under Mus musculus [3] of 32%.
Regarding `CN(C(=O)CNC(=O)c1cc2cc(Cl)ccc2[nH]1)C1CCCC1`, the negative logarithm of the IC50 (pIC50) was 7.26 in assay [1] and 5.77 in the assay on SK-HEP1. Further, in the assay with Mus musculus [2], the minimal effective dose is 10 mg/kg. The Activity in the assay filed under Mus musculus [3] is 36%.
In the case of `O=C(NCC(=O)N(CCOc1ccccc1)C1CCCC1)c1cc2cc(Cl)ccc2[nH]1`, in assay [4], the pIC50 was 5.85.
On to `CC(C)N(CCO)C(=O)CNC(=O)c1cc2cc(Cl)ccc2[nH]1`, for which the negative-log IC50 (pIC50) is 6.68 in assay [1] and 5.47 in the assay on SK-HEP1. Moreover, the minimal effective dose in the assay with Mus musculus [2] was more than 10 mg/kg.
Turning to `CN(Cc1ccccc1)C(=O)CNC(=O)c1cc2cc(Cl)ccc2[nH]1`, the pIC50 in assay [1] is 6.26; in the assay on SK-HEP1, less than 5.00.
On to `CCCCN(CCO)C(=O)CNC(=O)c1cc2cc(Cl)ccc2[nH]1`, for which the pIC50 is 6.92 in assay [1] and 6.00 in the assay with SK-HEP1. Further, the minimal effective dose in the assay on Mus musculus [2] was more than 10 mg/kg.
For `CC(C)(O)CN(C(=O)CNC(=O)c1cc2cc(Cl)ccc2[nH]1)C1CCCC1`, the results for the negative-log IC50 (pIC50) (in assay [1]; in the assay on SK-HEP1) were 6.82 and 5.85, respectively. Further, the minimal effective dose in the assay with Mus musculus [2] stood at 10 mg/kg. This compound also yielded an Activity in the assay listed under Mus musculus [3] of 30%.
The like results for `CC(C)CN(CCO)C(=O)CNC(=O)c1cc2cc(Cl)ccc2[nH]1` were, in that order, 6.74, 5.60, 25 mg/kg and 25%.
For the compound `O=C(NCC(=O)N(CCO)C1CCCCC1)c1cc2cc(Cl)ccc2[nH]1`, the negative-log IC50 (pIC50) is 7.00 in assay [1] and 6.15 in the assay with SK-HEP1. Besides, the minimal effective dose with Mus musculus [2] is more than 10 mg/kg.
Turning to `CN(C(=O)CNC(=O)c1cc2cc(Cl)ccc2[nH]1)C1CCCCC1`, the pIC50 was 6.82 in assay [1] and 5.85 with SK-HEP1. Further, the minimal effective dose in the assay on Mus musculus [2] is more than 10 mg/kg.
In the case of `N#CCN(C(=O)CNC(=O)c1cc2cc(Cl)ccc2[nH]1)C1CCCC1`, the pIC50 is 7.52 in assay [1] and 6.17 with SK-HEP1. The minimal effective dose with Mus musculus [2] is 10 mg/kg. Further, in the assay listed under Mus musculus [3], the Activity is listed as 40%.
